Experimental findings from publication PMC11022046 (iScience, 2024) are described below.

A word on the IC50: it is the concentration that inhibits the measured activity by half. By efflux ratio is commonly meant a quotient of directional permeabilities that is used to spot active efflux. Usually Cmax stands for the maximum level reached in the sampled fluid or tissue. The term half-life denotes how long it takes for the measured level to halve.

Data set [1] has as its system H1299 lung cancer cells. The data set is described as follows: SRB proliferation assay. The data set is classed as cell-based. The following applies: Homo sapiens, NCI-H1299, 72 h, read-out: SRB IC50. Summed up: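 H1299 cells (RPMI/10% FBS) seeded the day before, then given serial half dilutions from 20 μM down to 0.078 μM for 72 h. Fixed in cold 10% TCA for 1 h and stained 15 min with 0.4% SRB. Washed with water and 1% acetic acid, dye dissolved in 10 mM Tris pH 10.5, OD read at 560 nm. Normalized to DMSO; IC₅₀ with 95% CI by nonlinear regression. Three biological × three technical replicates.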

For data set [2], the system named is H1299 lung cancer cells. The data set can be described thus: WST-8 proliferation assay. The format is cell-based. The following applies: Homo sapiens, NCI-H1299, 72 h, read-out: WST IC50. The procedure, abridged: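 H1299 cells (RPMI/10% FBS) seeded the day before, then given serial half dilutions from 20 μM down to 0.078 μM for 72 h. WST-8 reagent added to the medium at 1:10, 2 h at 37°C, OD read at 450 nm; both adherent and non-adherent cells counted. Normalized to DMSO; IC₅₀ with 95% CI by nonlinear regression. Three biological × three technical replicates.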
(In general: Formazan colour is commonly taken as a measure of viable cells.)

The nature of data set [3]: Caco-2 permeability assay. The following applies: human. The format is in vitro ADME. Summed up: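 Caco-2 monolayers grown to confluence on transwells, with integrity checked by TEER. Test compound (5 μM) added to the apical or the basolateral side to give transport direction. After 2 h, donor and receiver samples quantified by LC-MS/MS. Lucifer Yellow used to check leakage. Propranolol (high absorption) and digoxin (high efflux) served as controls.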

A short description of data set [4]: In vivo pharmacokinetics, single IP dose. The arrangement: species or system BALB/c mice. The procedure, abridged: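 Female BALB/c mice (8–14 weeks) given 5 mg/kg by single IP injection in 1% DMSO/99% water. Plasma sampled at 0.25, 0.5, 1, 2, 4, 6, 8 and 24 h. Compound quantified by LC-MS/MS with calibration standards and QC samples. Terminal elimination half-life and maximum concentration derived; n = 3 mice per treatment.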

Data set [5] relates to H1299 cells. The data set can be described thus: TMRM flow cytometry with oligomycin. The following applies: H1299, 1 μM, 48 h, + 1 μM oligomycin, mean of three replicates. The data set is classed as cell-based, human. Summed up:
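H1299 cells (1.75 × 10⁵ per 10 cm plate) exposed 48 h to 1 μM or to DMSO. Attached and floating cells pooled and stained with 2 nM TMRM in phenol-red-free RPMI with 2% dialyzed FBS for 30 min at 37°C. Oligomycin (1 μM) added during the TMRM incubation, then flow cytometry. Three biological replicates.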

The subject of data set [6] is H1299 cells. The data set can be described thus: 3D spheroid invasion assay. The data set is classed as cell-based, human. The following applies: H1299 spheroids in basement membrane matrix, 2 μM, 48 h. The procedure, abridged: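 H1299 spheroids formed over 3 days from 3 × 10³ cells/well in low-attachment wells. Embedded in Matrigel containing 0.5, 1 or 2 μM compound, with compound also in the medium, and incubated 48 h. Imaged at Day 0 and Day 2 with a 4× objective; perimeter outlined. Invasion area = Day 2 area minus Day 0 area. At least four spheroids per treatment in each of three biological replicates.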

Data set [7] has as its system H1299 cells. The data set can be described thus: Extracellular lactate assay. The following applies: H1299, 1 and 2 μM, 48 h. The data set is classed as cell-based, human. Summed up: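 H1299 seeded at 3.75 × 10⁴ or 7.5 × 10⁴ cells/well, then treated 48 h with 1 or 2 μM or with DMSO. Medium passed through a 3K cutoff filter at 14,000 × g, 15 min, 4°C. Lactate measured with a WST-based kit on medium diluted 1:20, in triplicate, against a standard curve. Values normalized to cell count and DMSO; three biological replicates.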

The subject of data set [8] is H1299 cells. The data set can be described thus: Mitochondrial structure by electron microscopy. The format is cell-based, human. The following applies: H1299, 48 h, 1 or 2 μM. The procedure, abridged:
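H1299 cells (1.75 × 10⁵ per 10 cm plate) exposed 48 h to 1 or 2 μM or to DMSO, then scraped and pelleted. Pellets fixed 4 h at room temperature in 2.0% paraformaldehyde/2.5% glutaraldehyde in 0.1 M cacodylate, pH 7.2. Post-fixed in 1.0% osmium tetroxide for 1 h; en bloc 2% aqueous uranyl acetate, 20 min, 60°C. Three biological replicates.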

Where [9] appears, read: female, BALB/c, mouse, plasma, ip, 5 mg/kg.

Each structure is given as a SMILES string. Counter-ions that a name gives are not always drawn. Some results are limits rather than exact numbers.

Take `CCCCC(CC)CNC(=N)NC(=N)NCCCCCCNC(=N)NC(=N)NCC(CC)CCCC` (stereo not shown) [Alexidine, Alexidine dihydrochloride]: the half-maximal inhibitory concentration (IC50) in data set [1] came to 1000 nM. The IC50 in data set [2] was determined as 2500 nM. Further, in data set [3], the efflux ratio at 2 h, 5 μM is above 5.37. In data set [4] (setting [9]), this compound gave a Cmax of 268 ng/mL and a half-life of 9.5 h. In addition, the tolerability in mice result in data set [4] (mice, IP) is “tolerated in mice”. The “percentage of cells unable to hyperpolarize with oligomycin (TMRM-low population)” value in data set [5] is listed as 18.1%. Also, the “invasive area, % of the control” value in data set [6] was found to be 36.8%. Besides, the “effect on extracellular lactate” value in data set [7] was “increased lactate concentration”. The “effect on mitochondrial structure” value in data set [8] was “disrupted mitochondrial structure”.
